Assay results from different studies.
Each line is one published result; the experiments were not run side by side.
OPRD1: Delta-type opioid receptor (OPRD1, Homo sapiens, UniProt P41143)
HTR3A: 5-hydroxytryptamine receptor 3A (HTR3A, Homo sapiens, UniProt P46098)
PLG trypsin-like site: Plasminogen, trypsin-like site (PLG, Homo sapiens, UniProt P00747)
CA2: Carbonic anhydrase 2 (CA2, Homo sapiens, UniProt P00918)

Structure (SMILES) | target | assay | setting | endpoint | result
CCC(C)[C@@H](CNC)N1CCN(CCC23CC4CC(CC(C4)C2)C3)[C@H](C(C)C)C1 (some centres unmarked) | OPRD1 | cell-free assay |  | IC50 | > 10 µM
COc1cc(C(=O)N2CC[C@@H](O)[C@@H](N)C2)cc2nc(-c3cc4ccccc4n3CC3CC3)n(C)c12 | HTR3A | calcium signal, agonist |  | EC50 | 50.1 µM
CNC[C@@H](Cc1ccc(O)cc1)N1CCN(CC2CCCCCC2)[C@@H](C(C)C)C1 | OPRD1 | cell-free assay |  | IC50 | > 10 µM
CS(=O)(=O)c1cccc(OCCCC(=O)N[C@H]2C[C@@H]3C[C@@H]3C2=O)c1 (relative stereo) | Transcriptional activator protein LasR (lasR, Pseudomonas aeruginosa, UniProt P25084, A127W/Y93F) | reporter gene, agonist |  | EC50 | 0.35 µM
Cc1cn([C@@H]2CC[C@H](OC(C(=O)O)C(=O)O)C2)c(=O)[nH]c1=O | Gag-Pol polyprotein, reverse transcriptase (gag-pol, Human immunodeficiency virus 1, UniProt P03366) | enzyme activity, inhibitor |  | Ki | 6.6 µM
CC(C)(C)[C@H](NC(=O)[C@H](CCONC(=N)N)NC(=O)Cc1ccc(CNC(=N)N)cc1)C(=O)N[C@@H](CCCCN)C(=O)NCc1ccc(C(=N)N)cc1 | PLG trypsin-like site | enzyme activity, inhibitor | pH 8 | Ki | 28 µM
On1c(=S)ccc2ccccc21 | CA2 | enzyme activity, inhibitor, absorbance | pH 8 | Ki | 730 µM
Cc1cc(O)cc(C)c1C[C@H](N)C(=O)N[C@H](C)C(=O)NCC(=O)N[C@@H](Cc1ccc(Cl)cc1)C(=O)N(C)CCC[C@@]1(c2ccc(F)cc2)OCc2cc(C#N)ccc21 | Alpha-2A adrenergic receptor (ADRA2A, Homo sapiens, UniProt P08913) | ligand displacement, radioligand |  | Ki | 4.7 µM
CCOC(=O)c1cncn1[C@@H](C)c1ccc(C2(C(F)(F)F)N=N2)cc1 | HTR3A | ion current, two-electrode voltage clamp | oocytes | IC50 | 9 µM
CC(C)(C)[C@H](NC(=O)[C@H](CCONC(=N)N)NC(=O)Cc1ccc(CN)cc1)C(=O)N[C@@H](CCCCN)C(=O)NCc1ccc(C(=N)N)cc1 | PLG trypsin-like site | enzyme activity, inhibitor | pH 8 | Ki | 21 µM
Cc1ccnc(S)c1 | CA2 | enzyme activity, inhibitor, absorbance | pH 8 | Ki | 7000 µM
On1ccccc1=S | CA2 | enzyme activity, inhibitor, absorbance |  | Ki | 567 µM
CC[C@H](C)[C@H](NC(=O)[C@H](Cc1ccccc1)NC(=O)[C@H](CC(=O)O)NC(=O)[C@H](CCCNC(=N)N)NC(=O)[C@@H](NC(=O)[C@H](C)NC(=O)[C@H](CC(C)C)NC(=O)[C@H](CC(N)=O)NC(=O)[C@H](CC(=O)O)NC(=O)[C@H](CC(C)C)NC(=O)[C@@H](NC(=O)[C@@H](NC(=O)[C@H](CO)NC(=O)[C@H](CCSC)NC(=O)[C@H](CCC(=O)O)NC(=O)[C@H](CC(=O)O)NC(=O)[C@H](CO)NC(=O)[C@H](Cc1ccccc1)NC(=O)[C@H](CO)NC(=O)CNC(=O)[C@H](CC(=O)O)NC(=O)[C@H](C)NC(=O)[C@@H](N)Cc1c[nH]cn1)[C@@H](C)O)[C@@H](C)CC)[C@@H](C)O)C(=O)N[C@@H](CC(N)=O)C(=O)N[C@@H](Cc1c[nH]c2ccccc12)C(=O)N[C@@H](CC(C)C)C(=O)N[C@H](C(=O)N[C@@H](CCC(N)=O)C(=O)N[C@H](C(=O)N[C@@H](CCCCN)C(=O)N[C@H](C(=O)N[C@H](C(=O)N[C@@H](CC(=O)O)C(=O)O)[C@@H](C)O)[C@@H](C)CC)[C@@H](C)O)[C@@H](C)CC | Gastric inhibitory polypeptide receptor (GIPR, Homo sapiens, UniProt P48546) | reporter gene, agonist, luciferase |  | EC50 | > 1 µM
CCC[C@H](CNC)NC[C@@H](CCC)NCCC1CC2CCC1C2 (some centres unmarked) | OPRD1 | cell-free assay |  | IC50 | > 10 µM
O=C(CCCOc1cccc(Br)c1)N[C@H]1C[C@@H]2C[C@@H]2C1=O (relative stereo) | Transcriptional activator protein LasR (lasR, Pseudomonas aeruginosa, UniProt P25084, A127W) | reporter gene, agonist |  | EC50 | 0.2 µM
CCC(C)[C@@H](CNC)N1CCN(CCCC2CCCCC2)[C@H](C(C)C)C1 (some centres unmarked) | OPRD1 | cell-free assay |  | IC50 | > 10 µM
CC(C)(C)[C@H](NC(=O)[C@H](CCONC(=N)N)NC(=O)Cc1ccc(CN)cc1)C(=O)N[C@@H](CCONC(=N)N)C(=O)NCc1ccc(C(=N)N)cc1 | PLG trypsin-like site | enzyme activity, inhibitor | pH 8 | Ki | 19 µM
